According to ChEMBL document CHEMBL4033799, “Stable and Long-Lasting, Novel Bicyclic Peptide Plasma Kallikrein Inhibitors for the Treatment of Diabetic Macular Edema” (J Med Chem, 2018):

Experiments:
[1] = Half life in mouse plasma at 4 uM measured up to 24 hrs by LC-MS/MS analysis; type: ADME, cell-free
In short: (§1)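 Peptide from a 0.16 mM DMSO stock was added to human, rat or mouse plasma (final 4 μM) or to homogenized human vitreous (final 1 μM), with internal standard. Samples were incubated at 37 °C for up to 24 h and extracted with water/acetonitrile/methanol 1:3:3.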

Rattus norvegicus [2] = assay: Toxicity in rat at 125 ug administered as systemic dose; settings: in vivo
[3] = Half life in human plasma at 4 uM measured up to 24 hrs by LC-MS/MS analysis; type: ADME, cell-free; in short: as §1
[4] = Drug level in New Zealand white rabbit ipsialateral eye vitreous humor at 2 mg/ml, administered via ivt injection at late time point measured up to 100 hrs by LC-MS/MS analysis; type: ADME, tissue-based, Oryctolagus cuniculus; settings: ipsilateral eye vitreous humor, topical or ocular, read-out: Drug uptake
In short: (§2)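 Male New Zealand White rabbits (10 weeks old, ~2 kg) received one 50 μL intravitreal injection per eye of peptide at 2 mg/mL in 50 mM sodium phosphate, pH 7.2. Animals were sacrificed at 15 min, 1, 4, 8, 24, 48 and 96 h (3 per time point). Whole vitreous was homogenized, clarified, 0.2 μm filtered and assayed by LC-MS/MS, with a lower limit of detection of 1 ng/mL in vitreous.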

[5] = Drug level in New Zealand white rabbit ipsialateral eye vitreous humor at 2 mg/ml, administered via ivt injection at early time point measured up to 100 hrs by LC-MS/MS analysis; type: ADME, tissue-based, Oryctolagus cuniculus; settings: ipsilateral eye vitreous humor, topical or ocular, read-out: Drug uptake; in short: as §2
Plasma kallikrein [6] = target: Plasma kallikrein (Mus musculus, UniProt P26262)
[7] = Drug level in New Zealand white rabbit contralateral eye vitreous humor at 2 mg/ml, administered via ivt injection by LC-MS/MS analysis; type: ADME, tissue-based, Oryctolagus cuniculus; settings: in vivo, topical_or_ocular
Plasma kallikrein [8] = target: Plasma kallikrein (Homo sapiens, UniProt P03952); assay: Inhibition of human plasma kallikrein using fluorogenic H-Pro-Phe-Arg-AMC peptide as substrate preincubated for 15 mins followed by substrate addition measured by fluorescence-based assay; settings: read-out: Ki(app)
Kallikrein-6 = Kallikrein-6 (Homo sapiens, UniProt Q92876); assay: Inhibition of recombinant human C-terminal His-tagged KLK6 isoform 1 (1 to 244 residues) expressed in HEK293 cells using fluorogenic Boc-QARAMC peptide as substrate by fluorescence based assay
In short: (§3)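 Human serine proteases were assayed with substrates and conditions set by each supplier's recommendations. Peptides were first screened at 50 μM. Where inhibition was detected, Ki was determined from activity across peptide concentrations using a tight-binding rate equation.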

Plasma kallikrein [9] = target: Plasma kallikrein (Rattus norvegicus, UniProt P14272); assay: Inhibition of recombinant Sprague-Dawley rat plasma kallikrein using fluorogenic H-Pro-Phe-Arg-AMC peptide as substrate preincubated for 15 mins followed by substrate addition measured by fluorescence-based assay; settings: read-out: Ki(app)
[10] = target: T1, Complement C1s subcomponent (Homo sapiens, UniProt P09871); assay: Inhibition of recombinant human C-terminal 6His-tagged complement component C1s (1 to 688 residues) expressed in mouse NS0 cells using fluorogenic Z-Lys-SBzl peptide as substrate after 5 mins by fluorescence based assay; in short: as §3
T1 sequence (P09871 whole entry): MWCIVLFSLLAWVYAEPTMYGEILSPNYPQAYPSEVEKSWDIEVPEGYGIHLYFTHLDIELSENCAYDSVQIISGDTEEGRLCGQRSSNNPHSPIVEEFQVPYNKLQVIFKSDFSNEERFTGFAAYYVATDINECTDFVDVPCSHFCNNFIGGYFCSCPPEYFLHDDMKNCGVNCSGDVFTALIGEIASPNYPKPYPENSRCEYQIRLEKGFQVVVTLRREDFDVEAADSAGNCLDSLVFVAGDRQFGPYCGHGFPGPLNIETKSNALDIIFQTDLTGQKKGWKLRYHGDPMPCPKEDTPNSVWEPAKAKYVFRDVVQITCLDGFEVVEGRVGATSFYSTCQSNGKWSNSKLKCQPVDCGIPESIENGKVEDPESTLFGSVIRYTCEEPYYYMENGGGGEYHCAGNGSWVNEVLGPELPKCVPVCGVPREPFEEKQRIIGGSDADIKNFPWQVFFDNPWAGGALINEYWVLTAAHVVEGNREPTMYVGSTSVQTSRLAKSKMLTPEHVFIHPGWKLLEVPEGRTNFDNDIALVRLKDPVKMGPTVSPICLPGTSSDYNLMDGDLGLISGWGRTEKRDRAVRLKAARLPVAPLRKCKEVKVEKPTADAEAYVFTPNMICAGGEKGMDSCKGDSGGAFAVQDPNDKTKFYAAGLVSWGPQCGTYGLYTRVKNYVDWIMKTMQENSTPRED

Prothrombin = Prothrombin (Homo sapiens, UniProt P00734); assay: Inhibition of recombinant human alpha thrombin using fluorogenic peptide as substrate by fluorescence based assay
In short: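 Panel of human serine proteases. Substrates and assay conditions followed each supplier's recommendations. Peptides were first screened at 50 μM. Where inhibition was detectable, hydrolytic activity was measured across a range of peptide concentrations. Ki was obtained by fitting to the tight-binding inhibitor rate equation.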

Coagulation factor X = Coagulation factor X (Homo sapiens, UniProt P00742); assay: Inhibition of recombinant human C-terminal 10His-tagged factor Xa (24 to 488 residues) expressed in baculovirus derived insect sf21 cells using fluorogenic Mca-RPKPVE-Nval-WRK(Dnp)-NH2 peptide as substrate by fluorescence based assay; in short: as §3
Rattus norvegicus [11] = assay: Antiinflammatory activity in ip dosed Sprague-Dawley rat carrageenan-induced paw edema model assessed as inhibition of edema pretreated for 15 mins followed by carrageenan challenge measured up to 6 hrs; type: functional, organism-based
In short: (§4)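 Male Sprague-Dawley rats received peptide IP (30, 10 or 3 mg/kg), or indomethacin IP at 5 mg/kg, 15 min before subplantar carrageenan. Paw volume was followed over time against a vehicle group.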

Rattus norvegicus [12] = assay: Antiinflammatory activity in Sprague-Dawley rat assessed as inhibition carrageenan-induced paw edema at 30 mg/kg, ip pretreated for 15 mins followed by carrageenan challenge measured at 6 hrs post carrageenan challenge; type: functional; in short: as §4
Rattus norvegicus [13] = assay: Antiinflammatory activity in Sprague-Dawley rat assessed as inhibition carrageenan-induced paw edema at 30 mg/kg, ip pretreated for 15 mins followed by carrageenan challenge measured at 2 hrs post carrageenan challenge; type: functional; in short: as §4
[14] = Aqueous solubility of the compound in buffer; type: physicochemical
Rattus norvegicus [15] = assay: Antiinflammatory activity in Sprague-Dawley rat assessed as inhibition carrageenan-induced paw edema at 30 mg/kg, ip pretreated for 15 mins followed by carrageenan challenge measured at 4 hrs post carrageenan challenge; type: functional; in short: as §4
Rattus norvegicus [16] = assay: Antiinflammatory activity in Sprague-Dawley rat assessed as inhibition carrageenan-induced paw edema at 30 mg/kg, ip pretreated for 15 mins followed by carrageenan challenge measured at 1 hr post carrageenan challenge; type: functional; in short: as §4
Mus musculus = assay: Antidiabetic activity in STZ-induced diabetic C57BL/6J mouse model assessed as reduction in retinal vascular permeability at 100 ug administered 4 times via ivt measured at 8 weeks post diabetes onset relative to control; type: functional
In short: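 Diabetes was induced with STZ in male C57BL/6J mice. Peptide was given as repeated intravitreal injections (4 × 100 μg). Retinal permeability was read as FITC-BSA extravasation 8 weeks after diabetes onset and compared with vehicle-treated diabetic mice. The anti-VEGFR2 antibody DC101 (6.2 μg/eye, single dose) served as positive control.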

Row | half-life at 4 µM [1] | half-life at 4 µM [3] | concentration at 100 h [4] | concentration at 100 h [5] | Ki (Plasma kallikrein [6]) | Drug uptake [7] | Ki (Plasma kallikrein [8]) | Ki (Kallikrein-6) | Ki (Plasma kallikrein [9]) | Ki [10] | Ki (Prothrombin) | Ki (Coagulation factor X) | solubility [14] | SMILES | Activity (Rattus norvegicus [2]) | inhibition (Rattus norvegicus [11]) | inhibition in vivo at 30 mg/kg (Rattus norvegicus [12]) | inhibition in vivo at 30 mg/kg (Rattus norvegicus [13]) | inhibition in vivo at 30 mg/kg (Rattus norvegicus [15]) | inhibition in vivo at 30 mg/kg (Rattus norvegicus [16]) | inhibition (INH) (Mus musculus)
1 | > 24 h | > 24 h | 8 µM | 45 µM | – | – | – | – | – | – | – | – | – | CC(=O)N[C@H]1CSCc2cc3cc(c2)CSC[C@H](NC(=O)[C@H](CCCCNC(=N)N)NC(=O)[C@H](Cc2ccc(O)cc2)NC(=O)[C@@H]2CCN2C(=O)[C@H](Cc2ccccc2)NC(=O)[C@H](CO)NC1=O)C(=O)N[C@@H](C)CN[C@@H](Cc1cnc[nH]1)C(=O)N[C@@H](CCC(N)=O)C(=O)N[C@@H](CC(=O)O)C(=O)N[C@@H](CC(C)C)C(=O)N[C@H](C(=O)O)CSC3 | Non-Toxic | – | – | – | – | – | –
2 | – | – | – | – | 0.045 µM | 1 ng/mL | 0.00025 µM | > 50 µM | 0.0055 µM | > 50 µM | > 50 µM | 23 µM | – | CC[C@H](C)[C@@H]1NC(=O)[C@H](CC(=O)O)NC(=O)[C@@H]2CCCN2C(=O)[C@H](Cc2ccc(O)cc2)NC(=O)[C@H](Cc2ccc(O)cc2)NC(=O)[C@H](C(C)C)NC(=O)[C@@H]2CSCc3cc(cc(c3)CSC[C@@H](C(=O)N[C@@H](C)C(=O)N(C)CC(=O)N(C)CC(=O)N(C)CC(=O)N[C@H](CCCNC(=N)N)C(=O)N[C@H](CCCNC(=N)N)C(=O)O)NC1=O)CSC[C@H](NC(C)=O)C(=O)N[C@@H](CO)C(=O)N[C@@H](Cc1ccccc1)C(=O)N1CCC1C(=O)N[C@@H](Cc1ccc(O)cc1)C(=O)N[C@@H](CCCCNC(=N)N)C(=O)N2 (stereo partly specified) | – | – | – | – | – | – | –
3 | > 24 h | > 24 h | – | – | – | – | – | > 50 µM | – | > 50 µM | > 50 µM | > 50 µM | Soluble | CC(=O)N[C@H]1CSCc2cc3cc(c2)CSC[C@H](C(=O)N[C@@H](C)C(=O)N(C)CC(=O)N(C)CC(=O)N(C)CC(=O)N[C@H](CCCNC(=N)N)C(=O)N[C@H](CCCNC(=N)N)C(=O)O)NC(=O)[C@H](CC(C)C)NC(=O)[C@@H]2CCCN2C(=O)[C@H](C)NC(=O)[C@H](CC(=O)O)NC(=O)[C@H](Cc2c[nH]c4ccccc24)NC(=O)[C@@H]2CCCN2C(=O)[C@H](CSC3)NC(=O)[C@H](Cc2c[nH]c3ccccc23)NC(=O)[C@@H]2CCCN2C(=O)[C@H](CC(N)=O)NC(=O)[C@H](Cc2c[nH]c3ccccc23)NC(=O)[C@H]([C@@H](C)O)NC(=O)[C@H](CC(N)=O)NC1=O | – | Dose-dependent effect | 64% | 59% | 60% | 71% | 36%
